According to PubChem BioAssay:
Activity calls are given as the source filed them. Unless noted, no stated cut-off is given here; in the data, active means inhibition above about 30%; inactive means the rest.

Tests used:
[1] = Her2 expression decrease, cell viability multiplex – SKBR3 breast tumor cells, AlphaScreen, ATP viability, primary screen (AID 461;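 active means Her2 level under about 52% in both replicate screens, with viability over 70% of control, limit read from the data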;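 on Her2 level: lower value means less Her2 protein in the cells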;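 on viability: percent of carrier control wells set as 100% viability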); conditions: SKBR3 Her2 protein level, 18-24 h, measured here: SKBR3 viability, ATP luminescence, at 10 µM
[2] = biological target: Receptor tyrosine-protein kinase erbB-2 (Homo sapiens) (UniProt P04626); assay: as above; conditions: 18-24 h, at 10 µM, stronger effect = lower value
Sequence of Receptor tyrosine-protein kinase erbB-2 (Homo sapiens) (P04626 whole entry, looked up): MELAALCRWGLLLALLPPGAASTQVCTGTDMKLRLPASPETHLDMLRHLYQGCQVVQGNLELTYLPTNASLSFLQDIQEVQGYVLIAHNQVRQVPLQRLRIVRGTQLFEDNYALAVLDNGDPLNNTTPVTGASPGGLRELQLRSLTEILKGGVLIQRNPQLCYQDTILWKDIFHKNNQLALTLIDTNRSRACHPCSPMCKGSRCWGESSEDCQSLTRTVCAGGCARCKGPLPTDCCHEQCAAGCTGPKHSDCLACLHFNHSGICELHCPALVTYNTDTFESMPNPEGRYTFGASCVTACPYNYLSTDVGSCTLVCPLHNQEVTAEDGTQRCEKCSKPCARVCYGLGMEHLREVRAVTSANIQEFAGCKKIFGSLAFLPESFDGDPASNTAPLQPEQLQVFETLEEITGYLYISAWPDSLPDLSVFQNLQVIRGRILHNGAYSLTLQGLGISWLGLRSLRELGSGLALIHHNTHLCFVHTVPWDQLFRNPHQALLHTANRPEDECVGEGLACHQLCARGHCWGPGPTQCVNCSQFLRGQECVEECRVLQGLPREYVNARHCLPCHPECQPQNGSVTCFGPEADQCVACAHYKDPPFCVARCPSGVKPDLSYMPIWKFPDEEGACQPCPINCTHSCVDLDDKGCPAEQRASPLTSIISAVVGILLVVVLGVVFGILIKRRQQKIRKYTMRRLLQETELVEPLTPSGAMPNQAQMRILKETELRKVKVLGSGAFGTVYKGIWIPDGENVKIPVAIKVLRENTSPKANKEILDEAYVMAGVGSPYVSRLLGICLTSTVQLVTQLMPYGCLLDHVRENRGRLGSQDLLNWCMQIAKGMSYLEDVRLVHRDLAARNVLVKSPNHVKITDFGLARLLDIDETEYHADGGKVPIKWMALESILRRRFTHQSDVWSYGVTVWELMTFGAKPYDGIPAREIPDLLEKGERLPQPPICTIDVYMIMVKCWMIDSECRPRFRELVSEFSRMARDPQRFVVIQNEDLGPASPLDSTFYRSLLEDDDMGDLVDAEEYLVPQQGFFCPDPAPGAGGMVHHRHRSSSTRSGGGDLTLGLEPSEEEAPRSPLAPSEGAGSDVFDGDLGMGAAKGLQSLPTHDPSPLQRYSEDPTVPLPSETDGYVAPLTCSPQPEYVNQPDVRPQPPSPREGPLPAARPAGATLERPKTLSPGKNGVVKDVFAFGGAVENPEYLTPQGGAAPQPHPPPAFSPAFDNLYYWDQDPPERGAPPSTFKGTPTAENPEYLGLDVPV

[3] = reduced viability of SK-BR-3 breast cancer cells – cell-based, 24 h, human, pilot screen (AID 572;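 active means viability at or below 10% of carrier control in both of two separate runs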;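 further: compound exposure lasted between 18 and 24 h rather than exactly 24 h; 100% = carrier-treated control wells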); conditions: SK-BR-3 viability, CellTiter-Glo luminescence, at 10 µM, stronger effect = lower value
[4] = HUVEC growth inhibition – cell-based, human, primary screen (AID 575;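 active means viability at or below 30% in both replicate assays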;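 further: 100% = median of untreated cell wells with 0.1% DMSO on each plate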); conditions: HUVEC proliferation, CellTiter-Glo luminescence, 72 h; at 10 µM; stronger effect = lower value
Summary of the method: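 Assay system: primary human umbilical vein endothelial cells / Buffer or medium: endothelial basal medium with 2% FBS plus growth supplements / Compound dosing: one dose, 10 µM final, 0.1% DMSO / Timing: 72 h treatment at 37 °C / Signal: CTG luminescence / Benchmarks: 32 DMSO-only cell-control wells (high), 32 MePR drug-control wells (low) per plate / Plate: collagen-coated 384-well format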

[5] = H69AR cell proliferation blockers – human, duplicate replicates, primary screen (AID 580;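 active means viability at or under a set limit in both replicates, limit being median viability minus 3 SD, cut at about 48% in these data, passing the limit was not always enough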;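 further: 100% = mean luminescence of untreated wells and 0% = no signal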); conditions: H69AR lung tumor cells viability, ATP luminescence, 72 h; at 10 µM; stronger effect = lower value
[6] = MRP1 drug-resistance reversers in H69AR cells – cell-based, doxorubicin co-treatment, pilot screen (AID 601;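 active means viability loss from added drug above about 55%, and viability with drug at most 40%, in both replicates, limit read from the data, passing the limit was not always enough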); conditions: CellTiter-Glo, 72 h, at 10 µM; for differential viability (reversal): stronger effect = higher value
[7] = yeast transport mutant growth inhibition pilot in 384-well plates, post-Golgi transport modulator project (AID 636; in the data active means inhibition above about 31%); conditions: absorbance 615 nm, about 18 h, stronger effect = higher value
[8] = growth suppression of yeast trafficking mutant, preliminary HTS, modulators of trafficking downstream of Golgi apparatus project, 1536-format plate, OD 615 nm (AID 637); conditions: yeast transport mutant growth, absorbance 615 nm, 18 h; stronger effect = higher value
[9] = H69AR cells + 2 uM doxorubicin, measured here: viability with 2 uM doxorubicin, stronger effect = lower value
[10] = H69AR cells, compound alone cytotoxicity

Row | SMILES | viability [1] [%] | Her2 level [2] | viability [3] | viability [4] | viability [5] | differential viability (reversal) ([6]; H69AR cells + 2 uM doxorubicin) | viability [6, 9] [%] | viability [6, 10] [%] | inhibition [7] | inhibition [8]
1 | Cc1ccc(NC(=O)CSc2nnc(CCCCCNC(=O)OC(C)(C)C)o2)c(C)c1 | 112 | 87% (inactive) | 112% (inactive) | 88.6% (inactive) | 93.2% (inactive) | 1.79% (inactive) | 91.4 | 93.2 | 1.71% (inactive) | 1.29% (inactive)
2 | COc1ccc(OC)c(C(=O)CSc2nc3ncccc3[nH]2)c1 | 94 | 108% (inactive) | 94% (inactive) | 96.6% (inactive) | 88.9% (inactive) | 7.8% (inactive) | 81.1 | 88.9 | -1.17% (inactive) | 12.5% (inactive)
3 | Cc1ccc(-n2ncc3c(N4CCN(c5ccc(F)cc5)CC4)ncnc32)c(C)c1 | 87.5 | 94.5% (inactive) | 87.5% (inactive) | 91.8% (inactive) | 71.4% (inactive) | 31.8% (inactive) | 39.6 | 71.4 | 0.26% (inactive) | -3.55% (inactive)
4 | COc1ccc(CCNc2oc(-c3ccco3)nc2C#N)cc1 | 95 | 81.5% (inactive) | 95% (inactive) | 96.7% (inactive) | 94.6% (inactive) | -3.7% (inactive) | 98.3 | 94.6 | -3.07% (inactive) | 3.93% (inactive)
5 | CC(C)(C)N=C1NC(=NC(C)(C)C)c2ccccc21 | 77 | 86% (inactive) | 77% (inactive) | 86% (inactive) | 69.3% (inactive) | -11.5% (inactive) | 80.8 | 69.3 | 0.92% (inactive) | -7.64% (inactive)
6 | CC(=O)Nc1ccc(-c2nn[nH]n2)cc1Cl | 87 | 89% (inactive) | 87% (inactive) | 104% (inactive) | 104% (inactive) | 8.39% (inactive) | 95.6 | 104 | -1.6% (inactive) | -2.9% (inactive)
7 | COc1cccc(OC)c1C(=O)N1CCOCC1 | 100 | 87.5% (inactive) | 100% (inactive) | 92.1% (inactive) | 100% (inactive) | 15% (inactive) | 85.1 | 100 | -1.84% (inactive) | -0.81% (inactive)
8 | COc1ccc(C(=O)CSc2nc(C)cc(=O)[nH]2)cc1 | 99.5 | 87.5% (inactive) | 99.5% (inactive) | 99.7% (inactive) | 101% (inactive) | 10% (inactive) | 91.4 | 101 | -3.2% (inactive) | 2.1% (inactive)
9 | Cn1c(C(=O)NCCC2=CCCCC2)cc2c(=O)n3ccccc3nc21 | 88 | 98.5% (inactive) | 88% (inactive) | 95.5% (inactive) | 96.1% (inactive) | 15.7% (inactive) | 80.4 | 96.1 | 0.26% (inactive) | -1.97% (inactive)
10 | CC(Oc1ccccc1)C(=O)Nc1ccc(S(=O)(=O)NCC2CCCO2)cc1 (stereo not given) | 89.5 | 94.5% (inactive) | 89.5% (inactive) | 101% (inactive) | 98.7% (inactive) | 4.12% (inactive) | 94.6 | 98.7 | -1.73% (inactive) | -5.71% (inactive)
11 | Cc1nc(NC2=NCN(CCN3CCOCC3)CN2)nc2c(C)cccc12 | 114 | 91.5% (inactive) | 114% (inactive) | 77.3% (inactive) | 95.2% (inactive) | -12.6% (inactive) | 108 | 95.2 | -2.11% (inactive) | -7.33% (inactive)
12 | Cc1cc2oc(C(=O)NC3CCS(=O)(=O)C3)c(C)c2cc1C (stereo not given) | 99.5 | 98% (inactive) | 99.5% (inactive) | 97.7% (inactive) | 93.7% (inactive) | 22.6% (inactive) | 71 | 93.7 | 1.45% (inactive) | 1.48% (inactive)
13 | COc1ccc(CN(C(=O)c2ccccc2OC)C2CCS(=O)(=O)C2)cc1 (stereo not given) | 95 | 90.5% (inactive) | 95% (inactive) | 115% (inactive) | 96.8% (inactive) | 7.03% (inactive) | 89.8 | 96.8 | -0.53% (inactive) | 9.34% (inactive)
14 | CC(C)[C@H](NC(=O)NCc1ccc(Cl)cc1)C(=O)O | 86 | 77% (inactive) | 86% (inactive) | 89.1% (inactive) | 103% (inactive) | 11.2% (inactive) | 91.9 | 103 | -4% (inactive) | -4.75% (inactive)
15 | CN(C)S(=O)(=O)c1ccc(S(=O)(=O)N(Cc2ccco2)Cc2ccccc2Cl)cc1 | 93 | 93% (inactive) | 93% (inactive) | 100% (inactive) | 95.8% (inactive) | 7.62% (inactive) | 88.2 | 95.8 | -9.18% (inactive) | -2.7% (inactive)
16 | Cc1cc(=O)[nH]c(SCC(=O)NCc2ccco2)n1 | 95 | 106% (inactive) | 95% (inactive) | 88.6% (inactive) | 94.6% (inactive) | -5.85% (inactive) | 100 | 94.6 | -5.48% (inactive) | -2.38% (inactive)
17 | CCNC(=O)C1CC(=O)N(Cc2ccc3c(c2)OCO3)C(=Nc2ccc(OCC)cc2)S1 (stereo not given) | 94.5 | 76% (inactive) | 94.5% (inactive) | 48.6% (inactive) | 66.1% (inactive) | 2.95% (inactive) | 63.1 | 66.1 | -2.11% (inactive) | 6.89% (inactive)
18 | CCOC(=O)c1[nH]c(C)c(C(=O)Nc2cc(OC)ccc2OC)c1C | 81 | 65% (inactive) | 81% (inactive) | 47.4% (inactive) | 25.5% (active) | -45.8% (inactive) | 71.3 | 25.5 | -2.24% (inactive) | -4.92% (inactive)
19 | COc1cccc(N(C(=O)c2ccco2)C(C(=O)NC2CCCC2)c2ccc(N(C)C)cc2)c1 (stereo not given) | 98 | 92.5% (inactive) | 98% (inactive) | 97.5% (inactive) | 91.8% (inactive) | 14.6% (inactive) | 77.2 | 91.8 | -5.45% (inactive) | -2.13% (inactive)
20 | NC(=O)C1(N2CCCCC2)CCN(CC(=O)Nc2cc(Cl)ccc2Cl)CC1 | 105 | 91.5% (inactive) | 105% (inactive) | 81.6% (inactive) | 91.8% (inactive) | -11.5% (inactive) | 103 | 91.8 | -1.6% (inactive) | 2.79% (inactive)
21 | Cc1cc2ncn(S(=O)(=O)c3ccc(S(=O)(=O)N4CCOCC4)cc3)c2cc1C | 91.5 | 91.5% (inactive) | 91.5% (inactive) | 102% (inactive) | 98.3% (inactive) | 0.945% (inactive) | 97.3 | 98.3 | -1.47% (inactive) | -7.1% (inactive)
22 | COC(=O)C1C(=O)C2=C(CC1C)NC(=O)CC2c1ccccc1 (stereo not given) | 102 | 97% (inactive) | 102% (inactive) | 91.7% (inactive) | 103% (inactive) | 15.2% (inactive) | 87.9 | 103 | -3.55% (inactive) | 5.33% (inactive)
23 | O=C(NCc1ccccc1)N[C@@H](Cc1ccccc1)C(=O)O | 96 | 95% (inactive) | 96% (inactive) | 106% (inactive) | 92.6% (inactive) | 3.32% (inactive) | 89.2 | 92.6 | -2.86% (inactive) | 3.5% (inactive)
24 | CC(C)COc1ccc(-c2nnn(CC(=O)N3CCCC3)n2)cc1 | 86 | 85% (inactive) | 86% (inactive) | 108% (inactive) | 104% (inactive) | 14.9% (inactive) | 88.9 | 104 | -8.67% (inactive) | 16.9% (inactive)
25 | c1ccc(-c2csc(N3CCCCCC3)n2)cc1 | 91.5 | 104% (inactive) | 91.5% (inactive) | 104% (inactive) | 100% (inactive) | 14.9% (inactive) | 85.6 | 100 | -0.27% (inactive) | -4.35% (inactive)
26 | COc1ccc(-c2nnn(CCc3nn[nH]n3)n2)cc1OC | 119 | 98.5% (inactive) | 119% (inactive) | 96.9% (inactive) | 95.5% (inactive) | -3.76% (inactive) | 99.2 | 95.5 | -3.6% (inactive) | 9.18% (inactive)
27 | Cc1ccccc1C(=O)NC1CCN(Cc2nnnn2Cc2ccccc2)CC1 | 93.5 | 78% (inactive) | 93.5% (inactive) | 91.3% (inactive) | 98.2% (inactive) | 2.56% (inactive) | 95.6 | 98.2 | -4.46% (inactive) | 3.49% (inactive)
28 | Cc1nnc(SCC(=O)Nc2ccc3c(c2)OCCO3)n1CC1CCCO1 (stereo not given) | 102 | 88.5% (inactive) | 102% (inactive) | 91.8% (inactive) | 94% (inactive) | 3.46% (inactive) | 90.6 | 94 | -5.14% (inactive) | -3.33% (inactive)
